Residue numbers refer to the chain shown, from its start. Blank lines part the entries; values can stand above or below the compound they belong to.
Columns and labels:
[1] = molecular target: T1, human CNGA3 wild-type homomeric channels (Homo sapiens, UniProt Q16281); assay: Inside-out patch clamp, homomeric CNGA3 wild type expressed in X. laevis oocytes; format: biochemical
T1 sequence (Q16281 1-694): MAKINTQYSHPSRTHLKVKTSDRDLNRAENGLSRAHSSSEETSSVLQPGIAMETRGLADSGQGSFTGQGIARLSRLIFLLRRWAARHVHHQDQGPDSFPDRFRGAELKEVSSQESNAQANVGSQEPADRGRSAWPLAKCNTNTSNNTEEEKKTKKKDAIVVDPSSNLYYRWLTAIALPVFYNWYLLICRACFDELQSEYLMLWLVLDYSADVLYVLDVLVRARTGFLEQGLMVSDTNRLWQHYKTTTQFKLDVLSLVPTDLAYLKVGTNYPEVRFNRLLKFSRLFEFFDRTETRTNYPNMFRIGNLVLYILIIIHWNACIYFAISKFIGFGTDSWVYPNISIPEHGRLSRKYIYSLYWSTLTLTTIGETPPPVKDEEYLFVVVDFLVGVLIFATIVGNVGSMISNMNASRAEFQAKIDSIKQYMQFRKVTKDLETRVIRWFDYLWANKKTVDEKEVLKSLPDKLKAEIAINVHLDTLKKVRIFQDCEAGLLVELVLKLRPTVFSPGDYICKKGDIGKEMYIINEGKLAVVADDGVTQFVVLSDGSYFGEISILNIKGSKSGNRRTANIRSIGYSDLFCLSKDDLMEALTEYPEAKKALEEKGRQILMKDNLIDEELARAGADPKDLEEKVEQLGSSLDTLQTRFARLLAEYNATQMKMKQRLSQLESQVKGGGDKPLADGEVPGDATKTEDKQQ

[2] = tested on: CNG channels; conditions: ref Fodor et al., 1997; cited from earlier work
[3] = molecular target: T2, A3-N7R-A,RR-QQ+B3 channels (Homo sapiens, UniProt Q16281+Q9NQW8, R101A/R103A/R643Q/R646Q/R72A/R75A/R81A/R82A/R86A); assay: Inside-out patch clamp, A3-N7R-A,RR-QQ+B3; format: biochemical; conditions: 10 µM PIP2 or 1 µM PIP3
T2 sequence (Q16281 1-694 R72A/R75A/R81A/R82A/R86A/R101A/R103A/R643Q/R646Q): T1 sequence (Q16281 1-694) with R72A, R75A, R81A, R82A, R86A, R101A, R103A, R643Q, R646Q
T2 sequence (Q9NQW8 1-809): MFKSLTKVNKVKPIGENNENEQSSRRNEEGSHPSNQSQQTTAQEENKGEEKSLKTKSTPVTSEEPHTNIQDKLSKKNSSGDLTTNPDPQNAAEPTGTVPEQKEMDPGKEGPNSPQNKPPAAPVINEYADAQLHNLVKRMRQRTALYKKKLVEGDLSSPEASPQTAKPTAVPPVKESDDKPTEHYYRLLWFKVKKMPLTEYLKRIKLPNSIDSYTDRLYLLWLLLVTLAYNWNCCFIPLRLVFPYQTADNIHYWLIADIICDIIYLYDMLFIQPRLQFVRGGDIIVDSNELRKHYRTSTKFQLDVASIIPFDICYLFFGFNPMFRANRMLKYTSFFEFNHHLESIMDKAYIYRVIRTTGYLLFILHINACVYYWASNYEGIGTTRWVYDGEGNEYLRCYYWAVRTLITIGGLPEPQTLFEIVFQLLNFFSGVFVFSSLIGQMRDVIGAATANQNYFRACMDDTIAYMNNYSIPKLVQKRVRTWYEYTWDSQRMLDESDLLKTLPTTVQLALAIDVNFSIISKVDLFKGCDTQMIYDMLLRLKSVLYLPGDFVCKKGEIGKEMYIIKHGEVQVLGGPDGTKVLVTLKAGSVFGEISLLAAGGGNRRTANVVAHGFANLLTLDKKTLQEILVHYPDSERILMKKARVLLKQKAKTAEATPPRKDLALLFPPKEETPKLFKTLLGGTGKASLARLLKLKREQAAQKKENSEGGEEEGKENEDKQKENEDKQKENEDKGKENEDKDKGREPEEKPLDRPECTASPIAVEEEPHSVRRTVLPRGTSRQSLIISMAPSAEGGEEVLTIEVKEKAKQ
Method in brief: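 Subunit cRNAs (~20 ng, B in excess over A) injected into stage IV Xenopus oocytes; inside-out patches 2–7 d later, 20–22°C, symmetric 130 mM NaCl, 0.2 mM EDTA, 3 mM Hepes pH 7.2. Heteromer formation checked by 25 µM l-cis-diltiazem with 1 mM cGMP. diC8 phosphoinositides applied intracellularly in phosphatase-inhibitor cocktail. cGMP dose–response at +80 mV, leak-subtracted, Hill fit before/after for K1/2; mean ± SEM.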

[4] = molecular target: CNGA1 homomeric channels (Bos taurus, UniProt Q00194); assay: Inside-out patch clamp, homomeric CNGA1; format: biochemical, bovine; conditions: PIP3 or PIP2 application
[5] = molecular target: T3, heteromeric CNGA3+CNGB3 channels (Homo sapiens, UniProt Q16281+Q9NQW8); assay: Inside-out patch clamp, heteromeric CNGA3+CNGB3; format: biochemical
T3 sequence (Q16281 1-694): T1 sequence (Q16281 1-694)
T3 sequence (Q9NQW8 1-809): T2 sequence (Q9NQW8 1-809)

[6] = molecular target: T4, CNGA3 P99L, A105P (PA-LP) channels (Homo sapiens, UniProt Q16281, A105P/P99L); assay: Inside-out patch clamp, CNGA3 P99L, A105P; format: biochemical; conditions: after PIP3 or PIP2 application
T4 sequence (Q16281 1-694 P99L/A105P): T1 sequence (Q16281 1-694) with P99L, A105P

[7] = mean, after 1 µM PIP3 or 10 µM PIP2
[8] = representative patch, after PIP3 or PIP2

Sequence of CNGA1 homomeric channels (Q00194 whole entry): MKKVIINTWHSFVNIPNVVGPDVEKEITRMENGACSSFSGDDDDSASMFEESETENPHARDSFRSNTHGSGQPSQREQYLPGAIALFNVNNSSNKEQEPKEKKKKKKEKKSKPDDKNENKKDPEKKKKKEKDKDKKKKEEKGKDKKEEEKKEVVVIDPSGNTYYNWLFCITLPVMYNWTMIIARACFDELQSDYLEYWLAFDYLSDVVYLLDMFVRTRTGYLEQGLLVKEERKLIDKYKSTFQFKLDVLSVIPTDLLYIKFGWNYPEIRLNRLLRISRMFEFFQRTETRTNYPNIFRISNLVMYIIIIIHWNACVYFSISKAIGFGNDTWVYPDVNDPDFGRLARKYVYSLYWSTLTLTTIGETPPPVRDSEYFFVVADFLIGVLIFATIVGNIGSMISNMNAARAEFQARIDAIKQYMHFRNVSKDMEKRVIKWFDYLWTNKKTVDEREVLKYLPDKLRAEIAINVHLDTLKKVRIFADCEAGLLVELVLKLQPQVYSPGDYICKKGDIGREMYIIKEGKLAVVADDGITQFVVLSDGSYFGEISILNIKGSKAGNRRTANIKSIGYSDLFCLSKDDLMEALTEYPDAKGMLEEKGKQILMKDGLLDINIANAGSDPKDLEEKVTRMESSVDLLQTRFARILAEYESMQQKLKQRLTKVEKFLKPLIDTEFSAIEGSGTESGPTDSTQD

Compound: C=C1[C@@H](C)[C@H]2[C@H](Cc3ccccc3)NC(=O)[C@]23[C@H](OC(C)=O)/C=C/[C@@](C)(O)C(=O)[C@@H](C)C/C=C/[C@H]3[C@@H]1O [cyto D, cytochalasin D]
effect on cAMP efficacy ([1]; 10 µM cyto D applied to inside-out patches): decrease in cAMP efficacy

Compound: poly-lysine
Imax cAMP/cGMP after poly-lysine ([1]; poly-lysine applied to control patches (no exogenous PIPn)): 0.10 ± 0.01

Compound: CCCCNc1ccc(C(=O)OCCN(C)C)cc1 [tetracaine]
greater affinity for closed compared with open channels [2]: ~1,000 fold

regulation of apparent cGMP affinity [3]: insensitive to regulation
effect on maximal cGMP current ([1]; 1 mM cGMP): not significantly altered
K1/2 cAMP after phosphoinositide ([1]; apparent cAMP affinity after PIP3 or PIP2 application): 1.13 ± 0.04 mM
effect on relative cAMP efficacy [4]: decreased relative cAMP efficacy
effect on currents elicited by 5 µM cGMP ([5]; 1 µM PIP3 or 10 µM PIP2): attenuated the currents
Imax cAMP/cGMP after phosphoinositide ([5]; after PIP2 or PIP3 application): 0.27 ± 0.02
Hill coefficient h after phosphoinositide [5, 7]: 1.6
K1/2 cGMP after phosphoinositide [5, 7]: 23.4 ± 1.8 µM
Hill coefficient h after phosphoinositide [5, 8]: 1.6
K1/2 cGMP after phosphoinositide [5, 8]: 24.5 µM
Imax cGMP compared with initial values ([5]; saturating cGMP, after 1 µM PIP3 or 10 µM PIP2): 85.3 ± 3.7%
Hill coefficient h after phosphoinositide [6]: 1.7
K1/2 cGMP after phosphoinositide [6]: 8.7 ± 0.4 µM
Compound: phosphatidylinositol (4,5)-biphosphate [PIP2]

From article PMC3607822 (The Journal of General Physiology, 2013)
